The values that follow come from ChEMBL document CHEMBL1145482, “Acquired echinocandin resistance in a Candida krusei isolate due to modification of glucan synthase” (Antimicrob Agents Chemother, 2007).

Assay [1] has as its system Pichia kudriavzevii. Nature of the assay: Antifungal activity against FKS1 T2080K mutation containing Candida krusei 100 isolate from acute myelogenous leukemia patient by broth microdilution method. The assay is classed as functional. (In general: Dilution methods test growth across graded concentrations, often in twofold steps.)
For assay [2], the system named is Pichia kudriavzevii. Briefly: Antifungal activity against Candida krusei 98 isolate from acute myelogenous leukemia patient by broth microdilution method. The assay is classed as functional.
The test system of assay [3] is Pichia kudriavzevii. Briefly: Ratio of MIC of FKS1 T2080K mutation containing Candida krusei 100 isolate to MIC of Candida krusei 98 isolate from acute myelogenous leukemia patient by broth microdilution method. Format: functional.
The target of assay [4] is 1,3-beta-D-glucan synthase subunit (Pichia kudriavzevii, UniProt Q4U2W2). Nature of the assay: Inhibition of FKS1 from Candida krusei 98 isolate. The gist of the method:
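Glucan synthase enzyme complex isolated from the pretreatment clinical strain Ck-98 and titrated with the echinocandin. Inhibition curves were fitted with a sigmoidal variable-slope dose-response model to give IC50 in ng/ml.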

Assay [5] deals with 1,3-beta-D-glucan synthase subunit (Pichia kudriavzevii, UniProt Q4U2W2, F655C). Briefly: Inhibition of FKS1 T2080K mutant from Candida krusei 100 isolate. The gist of the method: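 Glucan synthase enzyme complex isolated from posttreatment strain Ck-100. Caspofungin titrated against the enzyme. Inhibition curve fitted with a two-site competition algorithm to give IC50 in ng/ml.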
Sequence of 1,3-beta-D-glucan synthase subunit (Pichia kudriavzevii, UniProt Q4U2W2, F655C) (Q4U2W2 entry or part of it F655C): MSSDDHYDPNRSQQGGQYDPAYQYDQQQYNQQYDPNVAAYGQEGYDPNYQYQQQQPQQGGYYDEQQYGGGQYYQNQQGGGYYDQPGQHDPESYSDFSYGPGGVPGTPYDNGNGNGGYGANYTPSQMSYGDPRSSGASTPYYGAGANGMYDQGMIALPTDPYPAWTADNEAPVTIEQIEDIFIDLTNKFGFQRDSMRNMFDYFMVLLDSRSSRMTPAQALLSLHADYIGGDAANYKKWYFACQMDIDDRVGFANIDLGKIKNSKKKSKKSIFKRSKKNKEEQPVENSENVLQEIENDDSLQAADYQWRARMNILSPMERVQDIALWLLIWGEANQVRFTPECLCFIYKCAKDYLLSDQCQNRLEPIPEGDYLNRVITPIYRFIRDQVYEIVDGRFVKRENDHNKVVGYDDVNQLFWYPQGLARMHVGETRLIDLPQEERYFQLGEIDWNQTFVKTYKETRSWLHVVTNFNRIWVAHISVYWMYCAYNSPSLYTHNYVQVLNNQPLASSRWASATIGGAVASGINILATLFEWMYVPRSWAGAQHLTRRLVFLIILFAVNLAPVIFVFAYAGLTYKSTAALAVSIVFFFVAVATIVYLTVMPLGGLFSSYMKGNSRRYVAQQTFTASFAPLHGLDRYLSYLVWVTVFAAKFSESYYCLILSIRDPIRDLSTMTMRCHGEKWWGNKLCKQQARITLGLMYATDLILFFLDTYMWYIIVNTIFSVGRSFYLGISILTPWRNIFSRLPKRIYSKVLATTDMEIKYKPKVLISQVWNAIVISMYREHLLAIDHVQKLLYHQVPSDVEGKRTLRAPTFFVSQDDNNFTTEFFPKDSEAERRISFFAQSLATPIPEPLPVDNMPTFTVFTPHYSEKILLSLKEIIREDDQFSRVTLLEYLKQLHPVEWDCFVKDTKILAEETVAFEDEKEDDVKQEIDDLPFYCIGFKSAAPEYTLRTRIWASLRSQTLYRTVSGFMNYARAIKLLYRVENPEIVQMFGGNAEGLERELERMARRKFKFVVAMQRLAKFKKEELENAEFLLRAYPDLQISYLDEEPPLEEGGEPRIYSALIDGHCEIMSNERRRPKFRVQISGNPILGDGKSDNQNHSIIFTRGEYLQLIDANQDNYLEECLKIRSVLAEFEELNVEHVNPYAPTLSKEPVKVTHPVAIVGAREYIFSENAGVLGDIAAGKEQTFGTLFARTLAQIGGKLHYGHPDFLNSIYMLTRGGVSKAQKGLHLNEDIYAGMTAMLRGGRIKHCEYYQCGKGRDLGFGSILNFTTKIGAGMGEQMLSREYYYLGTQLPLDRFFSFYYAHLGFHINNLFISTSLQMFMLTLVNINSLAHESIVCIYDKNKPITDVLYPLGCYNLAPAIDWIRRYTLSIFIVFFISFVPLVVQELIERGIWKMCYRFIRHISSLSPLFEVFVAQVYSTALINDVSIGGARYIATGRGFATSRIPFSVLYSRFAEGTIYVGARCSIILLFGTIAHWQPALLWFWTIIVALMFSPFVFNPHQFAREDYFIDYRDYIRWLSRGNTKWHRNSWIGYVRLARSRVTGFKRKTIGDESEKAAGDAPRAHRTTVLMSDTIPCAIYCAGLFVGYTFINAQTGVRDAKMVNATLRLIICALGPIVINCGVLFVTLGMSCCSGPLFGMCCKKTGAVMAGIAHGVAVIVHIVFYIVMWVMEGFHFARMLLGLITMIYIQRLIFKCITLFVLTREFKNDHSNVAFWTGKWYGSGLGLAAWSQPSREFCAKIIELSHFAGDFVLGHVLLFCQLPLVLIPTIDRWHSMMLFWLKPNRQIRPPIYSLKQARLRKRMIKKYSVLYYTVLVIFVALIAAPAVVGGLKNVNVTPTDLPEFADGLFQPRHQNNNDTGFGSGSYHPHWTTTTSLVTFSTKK

In brackets after ≈: the same amount, converted by molar mass. *1 amine or outer side, *2 acyl side, *3 side chain or, on linkers, in order; H or OH if unused. Where a SMILES comes first, the peptide text is derived from it. Bridges are numbered along the chain shown (N, C = ends). [ ]: non-standard residue; d: D form. The star is where a group is joined. hTyr(3S-OH,4S-OH,3'-OSO3H) = N[C@H](C(=O)O)[C@H](O)[C@@H](O)c1ccc(O)c(OS(=O)(=O)O)c1; pTerphenylCO(4''-OnC5H11) = CCCCCOc1ccc(-c2ccc(-c3ccc(C(=O)*)cc3)cc2)cc1; Orn(4R-OH,5R-OH) = O=C([C@H](C[C@@H](O)[C@@H](O)N[*:3])N[*:1])[*:2]; hTyr(3S-OH,4S-OH) = N[C@H](C(=O)O)[C@H](O)[C@@H](O)c1ccc(O)cc1; Pro(3S-OH,4S-Me) = C[C@H]1CN[C@H](C(=O)O)[C@H]1O; X1 = CCCCCOc1ccc(-c2cc(-c3ccc(C(=O)*)cc3)no2)cc1; Gln(3R-OH) = NC(=O)C[C@@H](O)[C@H](N)C(=O)O; Hyp = O=C(O)[C@@H]1C[C@@H](O)CN1

Sequence of 1,3-beta-D-glucan synthase subunit (Pichia kudriavzevii, UniProt Q4U2W2) (Q4U2W2 whole entry): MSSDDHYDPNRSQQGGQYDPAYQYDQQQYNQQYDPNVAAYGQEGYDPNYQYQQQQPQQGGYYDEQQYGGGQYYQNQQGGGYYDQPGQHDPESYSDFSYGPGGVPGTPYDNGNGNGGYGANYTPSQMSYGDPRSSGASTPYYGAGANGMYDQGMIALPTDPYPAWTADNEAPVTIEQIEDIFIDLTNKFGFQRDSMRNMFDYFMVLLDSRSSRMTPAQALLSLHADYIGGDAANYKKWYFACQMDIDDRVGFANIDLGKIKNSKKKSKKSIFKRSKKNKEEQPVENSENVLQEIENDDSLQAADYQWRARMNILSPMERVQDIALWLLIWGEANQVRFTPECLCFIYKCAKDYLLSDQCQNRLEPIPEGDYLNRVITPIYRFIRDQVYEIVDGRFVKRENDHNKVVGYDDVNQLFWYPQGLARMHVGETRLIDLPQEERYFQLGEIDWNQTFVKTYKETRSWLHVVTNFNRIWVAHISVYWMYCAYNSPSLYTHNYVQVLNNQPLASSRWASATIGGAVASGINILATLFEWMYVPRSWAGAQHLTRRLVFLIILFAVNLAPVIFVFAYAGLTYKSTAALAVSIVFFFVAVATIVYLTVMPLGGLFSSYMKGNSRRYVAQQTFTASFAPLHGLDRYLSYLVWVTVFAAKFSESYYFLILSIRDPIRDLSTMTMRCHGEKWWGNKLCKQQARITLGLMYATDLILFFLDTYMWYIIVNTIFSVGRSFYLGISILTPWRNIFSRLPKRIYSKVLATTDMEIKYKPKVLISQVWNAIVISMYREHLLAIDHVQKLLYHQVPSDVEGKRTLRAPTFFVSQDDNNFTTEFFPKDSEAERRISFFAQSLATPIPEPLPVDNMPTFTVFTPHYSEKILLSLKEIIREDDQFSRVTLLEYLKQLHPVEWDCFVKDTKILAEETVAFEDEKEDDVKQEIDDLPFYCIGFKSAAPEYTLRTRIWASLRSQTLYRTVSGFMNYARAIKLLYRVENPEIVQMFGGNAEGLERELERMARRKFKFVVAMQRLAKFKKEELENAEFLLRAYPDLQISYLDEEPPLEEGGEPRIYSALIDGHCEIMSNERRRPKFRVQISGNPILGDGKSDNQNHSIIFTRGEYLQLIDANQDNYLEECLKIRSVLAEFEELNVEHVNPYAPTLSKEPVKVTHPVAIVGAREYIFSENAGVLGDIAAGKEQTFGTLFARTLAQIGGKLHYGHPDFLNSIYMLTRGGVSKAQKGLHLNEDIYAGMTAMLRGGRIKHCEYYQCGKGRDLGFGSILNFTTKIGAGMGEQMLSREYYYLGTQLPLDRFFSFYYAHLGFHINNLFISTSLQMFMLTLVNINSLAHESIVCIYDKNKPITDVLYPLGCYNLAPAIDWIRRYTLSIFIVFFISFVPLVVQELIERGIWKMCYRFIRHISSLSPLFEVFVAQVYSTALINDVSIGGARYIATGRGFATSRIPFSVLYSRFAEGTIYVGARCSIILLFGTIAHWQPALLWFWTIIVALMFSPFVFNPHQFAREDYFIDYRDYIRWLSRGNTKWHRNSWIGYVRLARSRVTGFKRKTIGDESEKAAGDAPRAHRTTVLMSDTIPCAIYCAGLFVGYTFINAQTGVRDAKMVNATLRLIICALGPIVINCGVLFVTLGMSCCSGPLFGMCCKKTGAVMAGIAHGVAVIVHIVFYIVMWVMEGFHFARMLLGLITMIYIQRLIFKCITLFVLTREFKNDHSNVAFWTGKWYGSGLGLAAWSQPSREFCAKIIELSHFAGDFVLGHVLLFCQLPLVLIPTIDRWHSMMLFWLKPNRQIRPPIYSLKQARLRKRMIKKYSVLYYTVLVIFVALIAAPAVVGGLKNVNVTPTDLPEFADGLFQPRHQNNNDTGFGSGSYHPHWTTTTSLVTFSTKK

For `CCCCCOc1ccc(-c2ccc(-c3ccc(C(=O)N[C@H]4C[C@@H](O)[C@@H](O)NC(=O)[C@@H]5[C@@H](O)[C@@H](C)CN5C(=O)[C@H]([C@@H](C)O)NC(=O)[C@H]([C@H](O)[C@@H](O)c5ccc(O)cc5)NC(=O)[C@@H]5C[C@@H](O)CN5C(=O)[C@H]([C@@H](C)O)NC4=O)cc3)cc2)cc1` [ANIDULAFUNGIN] ({pTerphenylCO(4''-OnC5H11)}-[Orn(4R-OH,5R-OH)]T[Hyp][hTyr(3S-OH,4S-OH)]T[Pro(3S-OH,4S-Me)]; lactam 1-C), the MIC against Pichia kudriavzevii [1] is 4 µg/mL (≈ 3.51 µM); against Pichia kudriavzevii [2], 0.25 µg/mL (≈ 0.219 µM). The Ratio with Pichia kudriavzevii [3] was 16.

`CC[C@H](C)C[C@H](C)CCCCCCCCC(=O)N[C@H]1C[C@@H](O)[C@@H](NCCN)NC(=O)[C@@H]2[C@@H](O)CCN2C(=O)[C@H]([C@H](O)CCN)NC(=O)[C@H]([C@H](O)[C@@H](O)c2ccc(O)cc2)NC(=O)[C@@H]2C[C@@H](O)CN2C(=O)[C@H]([C@@H](C)O)NC1=O` [CASPOFUNGIN]: the MIC came to 8 µg/mL (≈ 7.32 µM) with Pichia kudriavzevii [1] and 0.25 µg/mL (≈ 0.229 µM) in the assay with Pichia kudriavzevii [2]. Also, the IC50 in assay [4] was 6.22 nM; in assay [5], 3610 nM. Besides, the Ratio in the assay with Pichia kudriavzevii [3] is 32.

In the case of `CCCCCOc1ccc(-c2cc(-c3ccc(C(=O)N[C@H]4C[C@@H](O)[C@@H](O)NC(=O)[C@@H]5[C@@H](O)[C@@H](C)CN5C(=O)[C@H]([C@H](O)CC(N)=O)NC(=O)[C@H]([C@H](O)[C@@H](O)c5ccc(O)c(OS(=O)(=O)O)c5)NC(=O)[C@@H]5C[C@@H](O)CN5C(=O)[C@H]([C@@H](C)O)NC4=O)cc3)no2)cc1` [MICAFUNGIN] (X1-[Orn(4R-OH,5R-OH)]T[Hyp][hTyr(3S-OH,4S-OH,3'-OSO3H)][Gln(3R-OH)][Pro(3S-OH,4S-Me)]; lactam 1-C), the MIC in the assay with Pichia kudriavzevii [1] worked out at 4 µg/mL (≈ 3.15 µM); with Pichia kudriavzevii [2] it was 0.25 µg/mL (≈ 0.197 µM). Besides, the Ratio in the assay on Pichia kudriavzevii [3] was 16.

In general, MIC refers to the least concentration at which growth counts as inhibited. High values mean a less susceptible organism, low ones a more susceptible organism. The term IC50 denotes the point on the concentration scale where inhibition reaches its midpoint. Higher therefore signals weaker potency.
